# Bioassay records: PubChem BioAssay, Broad Institute
# rRNA inh HTS – inhibits bacterial ribosomal RNA function over humanized ribosomes; E. coli WT GFP vs humanized-ribosome RFP mutants, fluorescence, 24 h; active compounds read low; DMSO median 0, no signal -100; GFP signal change (wild-type ribosome), % (test concentration not listed); 350,000 tested, 1.6% active; AID 720706;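 active = significant combined selectivity score with lowered wild-type GFP, culture density cut under 30%, mutant RFP and density less affected; inactive = any of these conditions unmet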
# E-selectin induc – induces E-selectin expression in human endothelial cells | P16581 | activation, % at 7.58 µM | 260,000 tested, 0.37% active | HUVEC E-selectin immunofluorescence imaging; normalized: neutral wells 0, TNF-alpha wells 100;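 active = mean E-selectin-positive cell signal at least 10% of the positive control, reached in at least 60% of replicates, without over 20% cell loss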
#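 Read-out basis: % PE-positive cells; Test system: HUVEC primary endothelial cells; Technique: immunofluorescence imaging; Dosing: single-point compound dose.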
# LGR2 antag – blocks bursicon-induced cAMP signaling via Drosophila LGR2; HEK293 LGR2, CRE-luciferase, bursicon-stimulated, 4 h; inhibition, % at 9.99 µM; 380,000 tested, 0.35% active; AID 720647;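 active = drop in luminescence signal, shown as inhibition above about 50% in the replicate tests, limit read from the data, passing the limit was not always enough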;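 also: agonist challenge used bursicon conditioned medium at about half maximal strength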
# EWS-Fli block – EWS/Fli transcriptional activity inhibition. A673 NR0B1-luciferase reporter, viability-normalised. inhibition, % at 12.6 µM. 350,000 tested, 0.67% active;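 active = mean inhibition of at least 50% after viability correction, with every replicate also passing that limit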;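 also: firefly luciferase signal divided by Alamar Blue viability fluorescence both relative to DMSO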
# Active calls of the source: *; u = inconclusive; x = no result given. Shown are actives, neighbours in structure and some others; about 2.4% of the full set was active somewhere.
SMILES,rRNA inh HTS,E-selectin induc,LGR2 antag,EWS-Fli block
COc1ccc(-c2csc(C3=C(O)CN(C(C)C)C3=N)n2)cc1OC,-35*,x,-25,-24
Cc1cccc(NC(=S)NNC(=O)c2csc3c2CCC(C)C3)c1 (stereo not given),-40*,x,-101,-53
C[C@@H]1CN([C@H](C)CO)C(=O)c2cccc(NC(=O)c3ccc(-c4nccs4)cc3)c2O[C@H]1CN(C)Cc1ccc(Oc2ccccc2)cc1,2,75*,10,10
COc1ccc(S(=O)(=O)N(C)C[C@@H]2Oc3c(NS(=O)(=O)c4ccc(C)cc4)cccc3C(=O)N([C@@H](C)CO)C[C@@H]2C)cc1,-2,0,6,2
COc1ccc(NC(=O)N(C)C[C@@H]2OCCCC[C@H](C)Oc3ccc(NC(=O)NC4CCCCC4)cc3C(=O)N([C@@H](C)CO)C[C@@H]2C)cc1,2,x,41,5
CCC(=O)Nc1ccc2c(c1)OC[C@@H](C)N(C(=O)CC)C[C@@H](C)[C@@H](OC)CN(C)C2=O,5,0,15,-2
COc1cc(OC)c(/C=C2\C(=O)Nc3ccccc32)c(OC)c1,x,u,29,56*
COCCCOc1cc(NCc2ccccc2)c2ncn(C(C)C)c2c1,-8,x,17,10
Cc1nc2cc(Cl)c(Cl)cc2n1CCCO,-22*,x,18,-5
CCCCC#Cc1ccc(C(=O)NNC(=O)Nc2cc(Cl)cc(Cl)c2)o1,-40*,0,9,12
CC(C)(C)c1ccc(/C=N/Nc2cccc(C(=O)O)c2)cc1,6,x,40,47
CNC[C@@H](CC1CCCCC1)NC[C@H](CC(C)C)NCCc1cccc(C(F)(F)F)c1,-54,3,103*,49
Cc1ccc(C23CC4CC(CC(C(N)=O)(C4)C2)C3)cc1,-23*,x,0,-1
CCC(=O)c1ccc(OCC(=O)Nc2nc(C)cs2)cc1,-27*,0,-33,-57
CC[n+]1ccc(/C=C/c2ccc(N(C)C)cc2)c2ccccc21,-76,115*,16,58*
CSc1ccc(NC(=O)Nc2cc(C)ccn2)cc1,2,x,58*,52*
COc1ccc(N(C)S(=O)(=O)c2cccc(C(=O)Nc3ccc(N4CCOCC4)cc3)c2)cc1,-21*,-1,-22,7
Cc1ccc(-c2nc3ccc([N+](=O)[O-])cc3[nH]2)cc1,-51,1,54*,-16
O=C(O)c1ccc(-c2ccc(/C=N/Nc3ccc([N+](=O)[O-])cc3)o2)cc1,x,x,x,-40
COc1ccc(CN(C)C[C@@H]2Oc3c(NC(=O)c4cnccn4)cccc3C(=O)N([C@@H](C)CO)C[C@H]2C)cc1,-1,54*,7,0
O=C(c1cc(COc2ccc(F)cc2Cl)on1)N1CCCC(c2ccccc2)C1 (stereo not given),-21,x,x,1
C[C@@H]1CN([C@@H](C)CO)C(=O)c2cccc(N(C)C)c2O[C@@H]1CN(C)S(=O)(=O)c1cn(C)cn1,1,0,-17,-1
COc1ccc(-c2noc(-c3cccs3)n2)cc1OC,12,0,-57,-128
O=C(c1ccccc1)c1ccc(OCCOCCN2CCN(Cc3ccccc3)CC2)cc1,-36*,x,-2,25
CCOC(=O)Cc1nn(CC)c(=O)c2ccccc12,7,x,-16,4
SMILES,rRNA inh HTS,E-selectin induc,LGR2 antag,EWS-Fli block
CCOC(=O)[C@]12CCC=C1N(CCC1=CCCCC1)C(=O)[C@H](CC(=O)NCCc1ccccc1OC)C2,11,180*,-9,-6
CCN1C(=O)C(=Cc2cccc(OC)c2Oc2ccc([N+](=O)[O-])cc2[N+](=O)[O-])SC1=S,4,0,8,58*
N#C[C@@H]1[C@H](c2ccc(C#Cc3cccc(F)c3)cc2)[C@H](CO)N1C(=O)C1CCOCC1,-2,x,x,x
O=C(CN1C(=O)c2ccccc2C1=O)NC1(C(=O)O)CCCC1,7,0,-12,-4
c1ccc2sc(NN=C3CCCCCC3)nc2c1,-63,x,55*,46
C[C@@H]1CN([C@H](C)CO)C(=O)Cc2cc(NC(=O)C3CCCCC3)ccc2O[C@@H]1CN(C)C(=O)Nc1ccc(C(F)(F)F)cc1,-8,-2,9,-15
CCCN1C[C@H](C)[C@@H](OC)CN(C)C(=O)c2ccc(NC(=O)C3CCC3)cc2OC[C@H]1C,1,0,14,1
NC(=O)C(=O)N/N=C/c1c[nH]c2ccc(Br)cc12,-1,x,x,5
